These results are taken from ChEMBL document CHEMBL1212875, “Improved inhibition of the histone acetyltransferase PCAF by an anacardic acid derivative” (Bioorg Med Chem, 2010).

Calls of active or inactive are those of the source. No cut-off for these calls is given here.

The target of test [1] is T1, Histone acetyltransferase KAT2B (Homo sapiens, UniProt Q92831). Description: Inhibition of human recombinant histone acetyltransferase PCAF by ELISA. The essentials: (§1)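 Indirect ELISA. Biotinylated histone H4 peptide (300 nM coating) captured on streptavidin wells. Recombinant human PCAF (240 nM solution) preincubated 15 min with inhibitor in 100 mM HEPES pH 7.4, 0.1% BSA, 0.16% Triton X-100. Reaction started with Ac-CoA (40 µM solution) for 15 min. Detection by anti-acetyl-Lys antibody, HRP secondary, TMB, A450. No-inhibitor wells = 100%, no-Ac-CoA = 0%. Triplicate; DMSO stocks.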

The target in test [2] is T1, Histone acetyltransferase KAT2B. As to the kind of experiment: Inhibition of […] in human HepG2 cells assessed as decrease in SAHA-induced histone H4 acetylation levels at 30 uM after 24 hrs by Western blotting. In kind it is cell-based. Put shortly:
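HepG2 cells in DMEM with 10% heat-inactivated FBS at 37 °C, 5% CO2; grown to ~70% confluency, FBS-starved 16 h, then treated 24 h with 5 µM SAHA plus inhibitor at sub-toxic concentrations. Histones extracted, ~5 µg resolved by SDS-PAGE, immunoblotted with anti-acetyl-histone H4; densitometry with Coomassie loading check. Levels relative to untreated cells (100%), mean ± SEM of three independent experiments.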
Target sequence in this assay (Q92831 whole entry, looked up): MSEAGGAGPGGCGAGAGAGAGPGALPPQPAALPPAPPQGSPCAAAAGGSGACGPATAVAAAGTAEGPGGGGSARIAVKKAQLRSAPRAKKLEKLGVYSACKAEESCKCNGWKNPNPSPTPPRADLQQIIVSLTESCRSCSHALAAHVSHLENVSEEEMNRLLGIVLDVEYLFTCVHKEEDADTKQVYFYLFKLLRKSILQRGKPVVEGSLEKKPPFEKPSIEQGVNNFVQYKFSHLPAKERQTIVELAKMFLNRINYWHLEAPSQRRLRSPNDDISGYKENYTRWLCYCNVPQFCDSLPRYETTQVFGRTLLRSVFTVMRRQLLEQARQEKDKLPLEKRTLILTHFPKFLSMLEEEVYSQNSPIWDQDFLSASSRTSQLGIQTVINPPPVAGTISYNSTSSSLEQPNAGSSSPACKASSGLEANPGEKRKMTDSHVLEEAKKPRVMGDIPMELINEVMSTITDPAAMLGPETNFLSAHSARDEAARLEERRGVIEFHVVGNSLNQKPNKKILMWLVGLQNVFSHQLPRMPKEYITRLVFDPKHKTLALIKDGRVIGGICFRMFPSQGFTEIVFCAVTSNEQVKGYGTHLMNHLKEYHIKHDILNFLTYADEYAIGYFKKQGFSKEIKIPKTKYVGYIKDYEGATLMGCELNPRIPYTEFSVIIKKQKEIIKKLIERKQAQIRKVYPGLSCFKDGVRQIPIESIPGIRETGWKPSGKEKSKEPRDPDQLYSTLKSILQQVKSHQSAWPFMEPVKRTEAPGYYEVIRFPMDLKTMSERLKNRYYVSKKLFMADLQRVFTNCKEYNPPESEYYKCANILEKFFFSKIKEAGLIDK

Test [3] has the same target. As to the kind of experiment: Inhibition of histone acetyltransferase PCAF in human HepG2 cells assessed as decrease in SAHA-induced histone H4 acetylation levels at 60 uM after 24 hrs by Western blotting. For orientation: A western blot detects proteins with antibodies after separation by electrophoresis.
Target sequence in this assay (Q92831 whole entry, looked up): as above
For test [4] the target is unchanged. Description: Inhibition of human recombinant histone deacetylase PCAF at 1 mM by ELISA. The essentials: as §1
Target sequence in this assay (Q92831 whole entry, looked up): as above

For `CCCCCOc1ccc(CCc2cccc(O)c2C(=O)O)cc1`, in test [1], the inhibition (as a rule, the drop in the measured response relative to a control, in per cent) was “Active”.
Take `CCCCCCCCCCc1cccc(O)c1C(=O)O`: in test [1], the inhibition entry is “Active”.
Consider `COc1ccccc1OCCCc1cccc(O)c1C(=O)O`, for which, in test [1], the inhibition entry was “Active”.
Consider `CCCCCOc1ccc(/C=C\c2cccc(O)c2C(=O)O)cc1`, for which the inhibition entry in test [2] and in test [3] was “Active” in each case. Moreover, in test [1], the IC50 – broadly, the concentration that gives 50% inhibition – worked out at 662 µM.
For `C=CC/C=C\C/C=C\CCCCCCCc1cccc(O)c1C(=O)O` [ANACARDIC ACID], the inhibition result in test [2], in test [1] and in test [3] was “Active” each time. Further, in test [1], the IC50 was determined as 1000 µM. The inhibition in test [4] amounted to 40%.
With `CCCCCCCc1ccc(CCc2cccc(O)c2C(=O)O)cc1`, in test [1], the inhibition entry is “Active”.
`CCCCCCCCCCCCCCOc1cccc(O)c1C(=O)O`: in test [1], the inhibition result is “Active”.
Still for that read-out and setting: the value for `CCCCCCCCCCc1cc(O)cc(O)c1C(=O)O` was “Active”.
On to `O=C(O)c1c(O)cccc1OCc1ccccc1`, for which the inhibition in test [4] turned out to be 20%.
Regarding `CCCCCCCCCCCCCCCc1cc(O)cc(O)c1C(=O)O`, the inhibition entry in test [1] is “Active”.
